Measured values as given in ChEMBL document CHEMBL3351346, “Design, synthesis, structure-function relationship, bioconversion, and pharmacokinetic evaluation of ertapenem prodrugs” (J Med Chem, 2014).

What was measured:
Canis familiaris [1] = experiment: AUC (0 to 8 hrs) in fasted Beagle dog assessed as ertapenem level at 10 mg/kg dosed through intraduodenal route by LC-MS/MS method; type: ADME, organism-based, Canis lupus familiaris, Plasma; set-up: time < 8 hr, dose 10 mg/kg, route intraduodenal; conditions: in vivo, other
How it was run: (§1)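 Prodrugs were given intraduodenally to bypass stomach acid. Plasma was sampled at intervals over 8 h, and parent prodrug, the two monoester metabolites and ertapenem were quantified by LC-MS/MS. The lower limit of quantitation was 5 nM. AUC(0–8) was used, and it differed from AUC(0–∞) by ±20%. Vehicles were 30% Captisol or 0.5% methylcellulose, as solution or suspension depending on compound.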

[2] = Stability in pH 2.0 simulated gastric fluid assessed as compound degradation to beta-lactam ring open products at 1 uM after 60 mins by LC-MS/MS method; type: ADME; conditions: read-out: Drug degradation
How it was run: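 Incubation was in simulated gastric fluid (SGF, pH 2.0) for 60 min, with loss to the β-lactam ring-opened product measured by LC-MS/MS.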

[3] = Stability in human plasma assessed as compound remaining at 50 uM at 37 degC after 60 mins by LC-MS/MS method; type: ADME, cell-free; conditions: read-out: Stability
How it was run: (§2)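 Prodrugs were incubated in rat or human plasma for 60 min. Disappearance of prodrug and concomitant appearance of ertapenem were followed by LC-MS/MS, and in selected cases monoesters from partial hydrolysis were also monitored. Ertapenem itself was incubated the same way as a control.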

[4] = Stability in rat plasma assessed as compound remaining at 50 uM at 37 degC after 60 mins by LC-MS/MS method; type: ADME, cell-free; conditions: read-out: Stability; how it was run: as §2
[5] = Stability in pH 7.4 phosphate buffer assessed as compound remaining at 50 uM after 3 hrs by LC-MS/MS method; type: physicochemical; conditions: read-out: Stability
Canis familiaris [6] = experiment: (§3) AUC (0 to 8 hrs) in fasted Beagle dog at 10 mg/kg dosed through intraduodenal route by LC-MS/MS method; type: ADME, organism-based, Canis lupus familiaris, Plasma; set-up: time < 8 hr, dose 10 mg/kg, route intraduodenal; conditions: in vivo, other, 8 h, BLD = below limit of detection; how it was run: as §1
Canis familiaris [7] = experiment: Oral bioavailability in fasted Beagle dog assessed as assessed as ertapenem and monoetser metabolites level at 10 mg/kg dosed through intraduodenal route by LC-MS/MS method; type: ADME, organism-based, Canis lupus familiaris; conditions: in vivo
How it was run: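 Total absorption followed intraduodenal dosing with LC-MS/MS of plasma over 8 h. It was calculated as the combined dose-normalized AUC of circulating parent prodrug, ertapenem and two monoesters, divided by dose-normalized AUC of ertapenem given iv. Vehicle was 30% Captisol or 0.5% methylcellulose.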

[8] = Stability in pH 6.5 simulated gastrointestinal fluid assessed as compound remaining at 50 uM after 3 hrs by LC-MS/MS method; type: ADME; conditions: read-out: Stability
How it was run: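 Compounds at 50 μM were incubated in fasted-state simulated intestinal fluid (FaSSIF, pH 6.5) for over 3 h. Percent remaining was determined by LC-MS/MS.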

Canis familiaris [9] = experiment: Oral bioavailability in fasted Beagle dog assessed as ertapenem level at 10 mg/kg dosed through intraduodenal route by LC-MS/MS method; type: ADME, organism-based, Canis lupus familiaris; conditions: in vivo
How it was run: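 After intraduodenal dosing, plasma over 8 h was analysed by LC-MS/MS. Bioavailability was calculated as dose-normalized AUC of ertapenem formed from the prodrug divided by dose-normalized AUC of ertapenem dosed iv. Vehicle was 30% Captisol or 0.5% methylcellulose.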

Canis familiaris [10] = experiment: AUC (0 to 8 hrs) in fasted Beagle dog assessed as 8-OH, C-3 ester level at 10 mg/kg dosed through intraduodenal route by LC-MS/MS method; type: ADME, organism-based, Canis lupus familiaris, Plasma; set-up: time < 8 hr, dose 10 mg/kg, route intraduodenal; conditions: in vivo, other; how it was run: as §1
[11] = as §3; type: ADME, organism-based, Canis lupus familiaris, Plasma; set-up: time < 8 hr, dose 10 mg/kg, route intraduodenal; conditions: Beagle, plasma; how it was run: as §1
Canis familiaris [12] = experiment: AUC (0 to 8 hrs) in fasted Beagle dog assessed as 8-OH, benzoate ester level at 10 mg/kg dosed through intraduodenal route by LC-MS/MS method; type: ADME, organism-based, Canis lupus familiaris, Plasma; set-up: time < 8 hr, dose 10 mg/kg, route intraduodenal; conditions: in vivo, other; how it was run: as §1

In the case of `C[C@@H](O)[C@H]1C(=O)N2C3=C(S[C@@H]4CN[C@@H](C4)C(=O)Nc4cccc(c4)C(=O)OCc4oc(=O)oc4COC3=O)[C@H](C)[C@H]12`, the AUC (Canis familiaris [1]) is reported as 0.7 µM·h, the degraded at 1 h, 1 µM [2] is reported as over 25% and the remaining at 1 h, 50 µM [3] is reported as 0%. For the same molecule, the remaining at 1 h, 50 µM [4] was 0%, the remaining at 3 h, 50 µM [5] was over 95% and the AUC (Canis familiaris [6]) was “BLD”. For the same molecule, the F (Canis familiaris [7]) was 1%, the remaining at 3 h, 50 µM [8] was over 95% and the F (Canis familiaris [9]) was 1%.

`CCC(=O)OCOC(=O)C1=C(S[C@@H]2CN[C@H](C(=O)Nc3cccc(C(=O)OCOC(=O)CC)c3)C2)[C@H](C)[C@@H]2[C@@H]([C@@H](C)O)C(=O)N12` showed an AUC (Canis familiaris [1]) of 1.6 µM·h, a degraded at 1 h, 1 µM [2] of over 25% and a remaining at 1 h, 50 µM [3] of 0%. For the same molecule, the AUC (Canis familiaris [10]; BLD = below limit of detection) was “BLD”, the remaining at 1 h, 50 µM [4] was 0% and the remaining at 3 h, 50 µM [5] was over 95%. For the same molecule, the AUC (Canis familiaris [6]) was “BLD”, the F (Canis familiaris [7]) was 2.9% and the remaining at 3 h, 50 µM [8] was over 95%. It also gave an F (Canis familiaris [9]) of 2.9%.

For `CCCCCCCCOC(=O)C1=C(S[C@@H]2CN[C@H](C(=O)Nc3cccc(C(=O)OCCCCCCCC)c3)C2)[C@H](C)[C@@H]2[C@@H]([C@@H](C)O)C(=O)N12`, the AUC (Canis familiaris [1]; BLD = below limit of detection) was “BLD”, the degraded at 1 h, 1 µM [2] was over 25% and the remaining at 1 h, 50 µM [3] was 80%. For the same molecule, the remaining at 1 h, 50 µM [4] was 4%, the remaining at 3 h, 50 µM [5] was over 95% and the AUC(0-t) at 8 h [11] was 0.6 µM·h. The F (Canis familiaris [7]) was 1.1%, the remaining at 3 h, 50 µM [8] was over 95% and the F (Canis familiaris [9]; BLD = below limit of detection) was “BLD”.

Work on `CCOC(=O)C1=C(S[C@@H]2CN[C@H](C(=O)Nc3cccc(C(=O)OCC)c3)C2)[C@H](C)[C@@H]2[C@@H]([C@@H](C)OC(=O)[C@@H](N)C(C)C)C(=O)N12` yielded an AUC (Canis familiaris [1]) of 6.5 µM·h, a degraded at 1 h, 1 µM [2] of over 25% and a remaining at 1 h, 50 µM [3] of 38%. The AUC (Canis familiaris [10]) was 0.9 µM·h, the remaining at 1 h, 50 µM [4] was 0% and the remaining at 3 h, 50 µM [5] was over 95%. For the same molecule, the AUC (Canis familiaris [6]) was “BLD”, the F (Canis familiaris [7]) was 14.9% and the remaining at 3 h, 50 µM [8] was over 95%. For the same molecule, the AUC (Canis familiaris [12]) was 1 µM·h and the F (Canis familiaris [9]) was 9.7%.

For `CC(C)OC(=O)OCOC(=O)C1=C(S[C@@H]2CN[C@H](C(=O)Nc3cccc(C(=O)OCOC(=O)OC(C)C)c3)C2)[C@H](C)[C@@H]2[C@@H]([C@@H](C)O)C(=O)N12`, the degraded at 1 h, 1 µM [2] was over 25%, the remaining at 1 h, 50 µM [3] was 28% and the remaining at 1 h, 50 µM [4] was 3%. The remaining at 3 h, 50 µM [5] was over 95% and the remaining at 3 h, 50 µM [8] was over 95%.

Work on `CCC(CC)C(=O)OCOC(=O)C1=C(S[C@@H]2CN[C@H](C(=O)Nc3cccc(C(=O)O)c3)C2)[C@H](C)[C@@H]2[C@@H]([C@@H](C)O)C(=O)N12` yielded a degraded at 1 h, 1 µM [2] of over 25%, a remaining at 1 h, 50 µM [3] of 82% and a remaining at 1 h, 50 µM [4] of 0%. The remaining at 3 h, 50 µM [5] was over 95% and the remaining at 3 h, 50 µM [8] was over 95%.

Work on `C[C@@H](O)[C@H]1C(=O)N2C(C(=O)O)=C(S[C@@H]3CN[C@H](C(=O)Nc4cccc(C(=O)OCOC(=O)C(C)(C)C)c4)C3)[C@H](C)[C@H]12` yielded a degraded at 1 h, 1 µM [2] of over 25%, a remaining at 1 h, 50 µM [3] of 53% and a remaining at 1 h, 50 µM [4] of 0%. It also gave a remaining at 3 h, 50 µM [5] of over 95% and a remaining at 3 h, 50 µM [8] of over 95%.

With `Cc1oc(=O)oc1COC(=O)N1C[C@@H]2C[C@H]1C(=O)Nc1cccc(c1)C(=O)OC/C=C\COC(=O)C1=C(S2)[C@H](C)[C@@H]2[C@@H]([C@@H](C)O)C(=O)N12` the degraded at 1 h, 1 µM [2] was over 25%, the remaining at 1 h, 50 µM [3] was 20% and the remaining at 1 h, 50 µM [4] was 0%. For the same molecule, the remaining at 3 h, 50 µM [5] was over 95% and the remaining at 3 h, 50 µM [8] was over 95%.

In the case of `CCC(CC)C(=O)OCOC(=O)C1=C(S[C@@H]2CN[C@H](C(=O)Nc3cccc(C(=O)OCOC(=O)C(CC)CC)c3)C2)[C@H](C)[C@@H]2[C@@H]([C@@H](C)O)C(=O)N12`, the degraded at 1 h, 1 µM [2] is reported as over 25%, the remaining at 1 h, 50 µM [3] is reported as 83% and the remaining at 1 h, 50 µM [4] is reported as 3%. For the same molecule, the remaining at 3 h, 50 µM [5] was over 95% and the remaining at 3 h, 50 µM [8] was over 95%.
